Experimental data: article PMC3761190 (The British Journal of Dermatology, 2013)
Like-named read-outs stand apart in the source and are kept apart here. Blank lines part the entries; values can stand above or below the compound they belong to.

Tests used:
plaque psoriasis = conditions: cited from earlier work; for Mean total lesion score decrease from baseline: week 4
psoriasis = conditions: week 4; 13-point scale; cited from earlier work
[1] = Plasma pharmacokinetics after 4 weeks of topical treatment; assay type: in vivo, human; conditions: approx. 1.5% BSA, comparator Pfizer, data on file
Outline: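 Adults with mild-to-moderate chronic plaque psoriasis applied test-compound ointment (one formulation 2%, 20 mg g−1) twice daily for 4 weeks at 3 mg cm−2 to a fixed 300 cm2 area. Week-4 plasma sampled predose and 1, 2, 4–9 h post-dose.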

SMILES: N#CC[C@H](C1CCCC1)n1cc(-c2ncnc3[nH]ccc23)cn1 [INCB018424]
- Tolerability of topical application (plaque psoriasis; cream, 4 weeks): well tolerated
- Mean total lesion score decrease from baseline (plaque psoriasis; 1.0% cream daily): 53%
- Mean total lesion score decrease from baseline (plaque psoriasis; 1.5% cream twice daily): 54%

SMILES: CCC(=O)OCC(=O)[C@@]1(OC(=O)CC)[C@@H](C)C[C@H]2[C@@H]3CCC4=CC(=O)C=C[C@]4(C)[C@@]3(F)[C@@H](O)C[C@@]21C [betamethasone dipropionate]
- Total lesion sum score percentage change from baseline (psoriasis): –41%

- Mean systemic exposure lower than with oral tofacitinib 2 mg twice daily [1]: approximately 40 fold
SMILES: C[C@@H]1CCN(C(=O)CC#N)C[C@@H]1N(C)c1ncnc2[nH]ccc12 [tofacitinib, Tofacitinib]
